T cruzi inh: blocks replication of Trypanosoma cruzi; inhibition, % (no concentration beside the values); AID 1885; 300,000 tested, 1.4% active; T. cruzi beta-gal in NIH3T3, luminescence, 90 h;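 active means mean inhibition across valid replicates above about 55%, limit read from the data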;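 further: signal also drops with host cell toxicity which is not excluded here; 0% = plate median of DMSO wells and 100% = zero luminescence signal; higher percent means less beta-gal luminescence so fewer parasites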
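System: mouse NIH/3T3 fibroblasts infected with β-gal-expressing T. cruzi Tulahuen C4 / Input: NIH/3T3 cells, 5,000 per well / Buffer or medium: Low-serum DMEM with 2% FBS / Probe or stimulus: 5000 reporter trypomastigotes per well / Schedule: ≥90 h infection period, 3 h prior cell attachment / Measured by: GalScreen luminescence, 60 min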
Lmaj promast: Leishmania major promastigote growth inhibition | Leishmania major promastigotes, resazurin fluorescence viability | inhibition, % at 10 µM | 200,000 tested, 9% active; in the data active means inhibition above about 50%;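 further: promastigotes grown with compound for 44 hours at 28 °C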
Redox H2O2 prof: compounds producing H2O2 with reducing agent – biochemical, NIH compound library profiling, artefact control for MLSCN library redox annotation, primary screen; DTT-dependent redox cycling H2O2, phenol red/HRP absorbance; 100% = 100 µM peroxide control, 0% = buffer; activation, % at 10 µM; 200,000 tested, 0.03% active;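 active means activation of at least 50% relative to the plate's high and low controls in the primary single-dose screen; inactive means activation below 50%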;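 further: compound incubated with DTT at 0.8 mM final as the reducing agent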
MPTP inh: inhibitors of mitochondrial permeability transition pore; isolated mouse mitochondria, Ca2+ swelling absorbance, 30 min; inhibition, % at 10 µM; 360,000 tested, 1.4% active; AID 602449;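 active means inhibition of 50% or more, scaled per plate between neutral and stimulator controls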;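 further: 0% = DMSO wells given calcium and 100% = 1 mM EGTA wells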
Hep lipid drop: modulators of hepatic lipid droplet formation | AML12 mouse hepatocytes, oleate lipid droplets, BODIPY imaging | inhibition, % at 6.5 µM | 240,000 tested, 0.4% active | AID 1656;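 active means lipid droplet intensity inhibited by at least 50%, with more than 500 cells counted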
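Test system: AML12 mouse liver cells; schedule: overnight exposure; technique: high-content imaging of BODIPY-stained droplets and DAPI nuclei; read-out: % inhibition of corrected integrated BODIPY droplet signal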
Rh123 counter: Rhodamine 123 counter-screen of mitochondrial pore hits; shares compounds with MPTP inh; isolated mitochondria, membrane potential, Rhodamine 123 fluorescence; inhibition, % at 10 µM; 5,000 tested, 78% active; AID 624504; in the data active means inhibition above about 22%;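 further: 0% = DMSO vehicle and 100% = positive control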
MPTP swell DR: MPTP inhibition, dose response swelling confirmation; shares compounds with MPTP inh; isolated mitochondria swelling, absorbance; IC50, µM; 780 tested, 58% active; AID 651561; in the data active means IC50 below about 20 µM
MPTP counter DR: counter-screen for mitochondrial permeability transition pore inhibitors, dose response | shares compounds with MPTP inh | isolated mitochondria counterscreen, fluorescence read-out | IC50, µM | 780 tested, 49% active; in the data active means IC50 below about 80 µM
The depositor's hits bear a star; i = inactive; ? = inconclusive; . = no result shown. The entries come from a sample that favours hits as a whole.

SMILES	T cruzi inh	Lmaj promast	Redox H2O2 prof	MPTP inh	Hep lipid drop	Rh123 counter	others
COc1cccc(N(C(=O)CNC(=O)c2ccco2)C(C(=O)NC2CCCC2)c2cccnc2)c1 (stereo not drawn)	-7.2	.	.	0.2	-2.6	.
CN(C)c1cc[n+](CC(=O)Nc2ccc(Oc3ccccc3)cc2)cc1	47.3	-5.5	1.8	70.4*	18.6	55.8*
Cc1cc(S(=O)(=O)NCc2ccncc2)c(C)cc1Br	-12.6	.	.	59.6*	-36.0	88.4*
FC(F)Sc1ccc(NC(=S)NC2CCCCC2)cc1	3.0	12.4	0.1	101.2*	.	79.0*
COc1ccc(N(CC(=O)NCCSc2ccccn2)S(=O)(=O)c2ccccc2)c(OC)c1	13.6	.	.	-1.0	-17.7	.
Cc1cccc(OCC(O)Cn2c(=N)n(Cc3ccccc3)c3ccccc32)c1 (stereo not drawn)	19.1	.	.	2.3	-6.2	.
S=C(Nc1cccc(Cl)c1)Nc1ccccc1Oc1ccccc1	17.2	26.7	0.9	91.3*	.	110.4*
O=C(Nc1ccc([N+](=O)[O-])cc1)C1CC1(c1ccccc1)c1ccccc1 (stereo not drawn)	42.1	2.0	0.2	92.1*	10.2	86.7*
CCCN(CCC)CC(O)Cn1cc(/C=C/C(=O)c2cccs2)c2ccccc21 (stereo not drawn)	?	63.8*	2.6	74.4*	-15.2	-16.0
CN1CCC(Oc2ccccc2Sc2ccccc2)CC1	27.0	100.3*	0.0	91.7*	-0.5	-0.4	MPTP swell DR=10.5*;MPTP counter DR=33.9*
Cn1c(=O)c2c(nc(NCCOc3ccc(C(C)(C)C)cc3)n2C)n(C)c1=O	-12.2	-4.6	0.2	101.1*	16.5	6.3	MPTP swell DR=2.3*;MPTP counter DR=36.4*
Cc1occc1C(=O)N1CCN(S(=O)(=O)c2ccc(F)cc2)CC1	.	.	.	-0.1	.	.
COCC(C)NS(=O)(=O)c1ccc(C(=O)NCCCn2ccc3ccccc32)cc1 (stereo not drawn)	13.0	.	.	-1.2	-6.4	.
O=C(O)c1cccc(Nc2nc3ccccc3nc2NS(=O)(=O)c2cccs2)c1	-7.2	.	.	0.4	-5.8	.
COc1ccc(C(=O)C2CCCN(Cc3cccn3-c3ccc(Cl)cn3)C2)c(OC)c1 (stereo not drawn)	79.0*	95.3*	-0.4	75.6*	-1.0	98.6*
Cc1cc(C(=O)CSc2cccc[n+]2[O-])c(C)n1-c1ccccc1	-7.2	1.9	-0.5	-0.3	-6.6	.
COc1ccc(C2=C/C(=C\c3cccc(OC(C)=O)c3)C(=O)O2)cc1	-18.0	50.7*	0.1	56.7*	-5.5	60.4*
Cc1nn(C)c(C)c1CN(C)S(=O)(=O)c1ccc2ccccc2c1	.	-3.0	0.9	109.5*	-25.6	102.1*
CC(C)NC(=O)C(C)N1CCN(S(=O)(=O)c2ccc3ccccc3c2)CC1 (stereo not drawn)	-2.1	.	.	-0.6	-2.7	.
COC(=O)c1cccc(NC(=O)/C=C/c2ccc([N+](=O)[O-])cc2)c1	4.1	-4.4	1.0	5.8	-1.7	.
O=C(Cn1nnc2ccccc21)c1ccc(Cl)cc1	-2.8	.	.	1.4	-13.1	.
Cc1cccc(C)c1NC(=O)C(CCc1ccccc1)n1c(=O)c(-c2ccccc2)nc2ccccc21 (stereo not drawn)	.	.	.	10.5	.	.
O=[N+]([O-])c1cc(-c2n[nH]c(-c3ccccc3)n2)cc([N+](=O)[O-])c1	71.6*	97.8*	-1.0	71.9*	.	8.8	MPTP swell DR=19.8*;MPTP counter DR=<2.5*
CCOC(=O)C1CCN(CCC(=O)Nc2ccc(Br)cc2)CC1	-3.5	.	.	0.3	-7.4	.
CCCn1nc(C(=O)Nc2nnc(CC)s2)c2ccccc2c1=O	2.2	-8.1	0.0	-0.6	-10.9	.
SMILES	T cruzi inh	Lmaj promast	Redox H2O2 prof	MPTP inh	Hep lipid drop	Rh123 counter	others
Cc1nc2c(Br)cc(Br)cc2cc1O	1.8	-4.6	-0.7	99.4*	8.7	97.4*
O=C(CN1CCCC1)N1c2ccccc2Sc2ccc(C(F)(F)F)cc21	16.8	12.6	1.7	4.4	-7.8	.
c1ccc(CCNc2ncnc3sccc23)nc1	3.6	6.7	-1.6	60.6*	-8.9	16.2	MPTP swell DR=i;MPTP counter DR=52.5*
CNC(=S)Nc1ccc([N+](=O)[O-])c(C)c1	-8.0	3.1	-0.8	62.4*	25.0	78.4*
Clc1ccc(-c2cn(-c3nc4ccccc4s3)nn2)cc1	.	.	.	2.2	.	.
O=C(CCSC1=NCCCN1)c1ccc(F)cc1	.	.	.	-1.0	.	.
O=C(NCCCCCCNC(=O)c1ccc(Br)s1)c1ccc(Br)s1	41.0	-0.5	1.1	53.8*	-1.2	36.2*
CC(C)NC(=O)NC(=O)COC(=O)Cc1c(F)cccc1Cl	-0.5	-6.9	-0.1	-1.7	1.2	.
Cc1ccc(NC(=O)c2ccc(OC(F)(F)F)cc2)cc1S(=O)(=O)N(C)C	1.3	2.6	-0.5	77.6*	-1.0	86.3*
CC(NC(=O)C1CCC(C)(C(=O)O)C1(C)C)c1ccccc1 (stereo not drawn)	-6.3	.	.	-0.2	.	.
Cc1ccc(C)c(-c2cc(C(=O)NNC(=S)NCC(C)C)c3ccccc3n2)c1	-25.6	-4.3	0.3	86.6*	5.0	80.2*
COc1ccc(NC(=S)Nc2ccc(C)c(Cl)c2)cc1OC	-3.2	21.0	-0.3	52.5*	13.9	100.0*
O=[N+]([O-])c1cc(-c2ccccc2)cc([N+](=O)[O-])c1O	.	.	.	77.7*	.	89.1*
COc1cc(-c2nc(-c3ccccc3)c(-c3ccc(F)cc3)[nH]2)cc2c1OCO2	47.2	16.6	0.4	88.8*	-12.5	62.8*
Cc1ccc(Cl)cc1NC(=O)NCc1ccccn1	1.1	.	.	-0.5	18.0	.
NC(N)=NC(=S)Nc1ccc(Cl)cc1	30.0	.	.	0.0	2.4	.
COc1ccc(-c2cc(C(=O)NCc3ccco3)c3ccccc3n2)cc1OC	6.6	.	.	2.4	.	.
CC(C)c1nc(SCC(=O)Nc2ccc(N(C)C)cc2)c2ccccc2n1	8.7	9.7	-0.3	1.2	4.7	.
CC(NC(=S)Nc1cccc(C(F)(F)F)c1)C(C)(C)C (stereo not drawn)	-3.5	25.6	-0.5	94.4*	18.7	94.8*
Cc1ccc(NC(=S)NCc2ccccc2)cc1[N+](=O)[O-]	-1.0	5.1	0.4	98.6*	-1.5	91.2*
Cc1ncc(CO)c(/C=N/NC(=S)Nc2ccc(Cl)c(Cl)c2)c1O	7.5	72.6*	0.2	87.3*	-6.9	69.6*
O[C@@H](c1cc(C(F)(F)F)nc2c(C(F)(F)F)cccc12)[C@H]1CCCCN1	33.2	.	.	97.4*	.	-20.6
